According to paper PMC6779328 (Bioorganic & medicinal chemistry, 2019):
Values after ≈ are worked out from the molar mass of the structure shown.

Tests used:
MRSA ATCC BAA-44 [1] = assay: MIC by broth microdilution, MRSA BAA-44; type: cell-based, Staphylococcus aureus; settings: MRSA BAA-44, compound alone
MRSA ATCC BAA-44 [2] = assay: Minimum re-sensitizing concentration; type: cell-based, Staphylococcus aureus; settings: MRSA BAA-44, cefazolin
In short: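 MRSA ATCC BAA-44. The test compound was combined with cefazolin, and the minimum resensitizing concentration (MRC) was reported in μg/mL. MIC alone was determined by standard CLSI broth microdilution. MIC and MRC values were confirmed in triplicate. RMA activity was expressed as the ratio MIC/MRC.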

HeLa cells = assay: HeLa growth inhibition; type: cell-based, human
MRSA-252 = assay: MIC, MRSA-252; type: cell-based, Staphylococcus aureus
E.faecium 28977 = assay: MIC, E.faecium 28977; type: cell-based
MSSA = assay: MIC, MSSA; type: cell-based, S. aureus
B.subtilis NR-607 = assay: MIC, B.subtilis NR-607; type: cell-based
E.faecium HM-460 = assay: MIC, E.faecium HM-460; type: cell-based
[3] = Staphylococcus aureus, ATCCBAA44|BAA44|MRSA

Compound	RMA activity (in words) (MRSA ATCC BAA-44 [2])	other results
Clc1ccc2[nH]c3c(c2c1)CCN(c1nc2c(Cl)c(Cl)c(Cl)cc2s1)C3 [4y, 6-Chloro-2-(4,5,6-trichloro-1,3-benzothiazol-2-yl)-2,3,4,9-tetrahydro-1H-pyrido[3,4-b]indole]	–	antibacterial activity, MIC (in words) (MRSA ATCC BAA-44 [1]): excellent MICs
Cc1ccc2nc(N3CCc4c([nH]c5ccc(Cl)cc45)C3)sc2c1 [4c, 6-Chloro-2-(6-methyl-1,3-benzothiazol-2-yl)-2,3,4,9-tetrahydro-1H-pyrido[3,4-b]indole]	no RMA activity	–
Cl.NCC(=O)Nc1cc(Cl)c2nc(N3CCc4c([nH]c5ccc(Cl)cc45)C3)sc2c1 [4ae, 2-amino-N-(4-chloro-2-(6-chloro-1,3,4,9-tetrahydro-2H-pyrido[3,4-b]indol-2-yl)benzo[d]thiazol-6-yl)acetamide hydrochloride]	–	antibacterial activity, MIC (in words) (MRSA ATCC BAA-44 [1]): excellent MICs
Cl.NCCNc1cc(C(F)(F)F)c2nc(N3CCc4c([nH]c5ccc(Cl)cc45)C3)sc2c1 [4aj, N1-(2-(6-chloro-1,3,4,9-tetrahydro-2H-pyrido[3,4-b]indol-2-yl)-4-(trifluoromethyl)benzo[d]thiazol-6-yl)ethane-1,2-diamine hydrochloride]	–	antibacterial activity, MIC (in words) (MRSA ATCC BAA-44 [1]): excellent MICs
Clc1ccc2sc(N3CCc4c([nH]c5ccc(Cl)cc45)C3)nc2c1 [4v, 6-Chloro-2-(5-chloro-1,3-benzothiazol-2-yl)-2,3,4,9-tetrahydro-1H-pyrido[3,4-b]indole]	no RMA activity	–
6-Chloro-N-[3-(trifluoromethyl)phenyl]-1,3,4,9-tetrahydro-2H-pyrido[3,4-b]indole-2-carbothioamide [5c]	–	MIC (MRSA ATCC BAA-44 [1]): 2 µg/mL
Clc1ccc2[nH]c3c(c2c1)CCN(c1nc2cccc(Cl)c2s1)C3 [4u, 6-Chloro-2-(7-chloro-1,3-benzothiazol-2-yl)-2,3,4,9-tetrahydro-1H-pyrido[3,4-b]indole]	reduced RMA activity	–
CN(C)C(=O)C1CN(c2nc3ccc(Cl)cc3s2)Cc2[nH]c3ccc(Cl)cc3c21 (stereo not shown) [compound 9, 6-Chloro-2-(6-chlorobenzo[d]thiazol-2-yl)-N,N-dimethyl-2,3,4,9-tetrahydro-1H-pyrido[3,4-b]indole-4-carboxamide]	significantly decreased or abolished	–
Clc1ccc2[nH]c3c(c2c1)CCN(c1nc2ccccc2s1)C3 [4b, 2-(1,3-Benzothiazol-2-yl)-6-chloro-2,3,4,9-tetrahydro-1H-pyrido[3,4-b]indole]	no RMA activity	–
Cc1nnc(SCC2=C(C(=O)O)N3C(=O)[C@@H](NC(=O)Cn4cnnn4)[C@H]3SC2)s1 [Cefazolin, reference compound]	–	MIC (MRSA ATCC BAA-44 [1]; [3]): 256 µg/mL (≈ 563 µM)
FC(F)(F)Oc1ccc2nc(N3CCc4c([nH]c5ccc(Cl)cc45)C3)sc2c1 [4t, 6-Chloro-2-[6-(trifluoromethoxy)-1,3-benzothiazol-2-yl]-2,3,4,9-tetrahydro-1H-pyrido[3,4-b]indole]	lost the RMA activity completely	–
FC(F)(F)c1cnc2nc(N3CCc4c([nH]c5ccc(Cl)cc45)C3)sc2c1 [4e, 6-Chloro-2-[6-(trifluoromethyl)[1,3]thiazolo[4,5-b]pyridin-2-yl]-2,3,4,9-tetrahydro-1H-pyrido[3,4-b]indole]	abolished	–
O=C(O)C1CN(c2nc3ccc(Cl)cc3s2)Cc2[nH]c3ccc(Cl)cc3c21 (stereo not shown) [compound 8, 6-Chloro-2-(6-chlorobenzo[d]thiazol-2-yl)-2,3,4,9-tetrahydro-1H-pyrido[3,4-b]indole-4-carboxylic acid]	significantly decreased or abolished	–
CO/N=C(\C(=O)N[C@@H]1C(=O)N2C(C(=O)O)=C(COC(N)=O)CS[C@H]12)c1ccco1 [Cefuroxime, reference compound]	–	MIC (MRSA ATCC BAA-44 [1]): 256 µg/mL (≈ 603 µM); MIC (MRSA ATCC BAA-44 [1]; [3]): 128 µg/mL (≈ 302 µM)
COC(=O)C1Cc2c([nH]c3ccc(Cl)cc23)CN1c1nc2ccc(Cl)cc2s1 (stereo not shown) [4m, Methyl 6-chloro-2-(6-chloro-1,3-benzothiazol-2-yl)-2,3,4,9-tetrahydro-1H-pyrido[3,4-b]indole-3-carboxylate]	abolished	MIC (MRSA ATCC BAA-44 [1]): >64 µg/mL
Clc1ccc2[nH]c3c(c2c1)CCN(c1nc2ncccc2s1)C3 [4d, 6-Chloro-2-([1,3]thiazolo[4,5-b]pyridin-2-yl)-2,3,4,9-tetrahydro-1H-pyrido[3,4-b]indole]	abolished	–
FC(F)(F)c1cccc2sc(N3CCc4c([nH]c5ccc(Cl)cc45)C3)nc12 [4af, 6-Chloro-2-[4-(trifluoromethyl)-1,3-benzothiazol-2-yl]-2,3,4,9-tetrahydro-1H-pyrido[3,4-b]indole]	good RMA activities	GI50 worse than R^9-Cl analog 4w (HeLa cells): 3 fold
Clc1ccc2[nH]c3c(c2c1)CCN(c1nc2c(Cl)cccc2s1)C3 [4w, 6-Chloro-2-(4-chloro-1,3-benzothiazol-2-yl)-2,3,4,9-tetrahydro-1H-pyrido[3,4-b]indole]	maintained similar RMA activity	–
Nc1cc(Cl)c2nc(N3CCc4c([nH]c5ccc(Cl)cc45)C3)sc2c1 [4ad, 4-Chloro-2-(6-chloro-1,3,4,9-tetrahydro-2H-pyrido[3,4-b]indol-2-yl)-1,3-benzothiazol-6-amine]	good RMA activities	–
CCOC(=O)C1c2[nH]c3ccc(Cl)cc3c2CCN1c1nc2ccc(Cl)cc2s1 (stereo not shown) [4l, Ethyl 6-chloro-2-(6-chloro-1,3-benzothiazol-2-yl)-2,3,4,9-tetrahydro-1H-pyrido[3,4-b]indole-1-carboxylate]	abolished	–
CNc1cc(C(F)(F)F)c2nc(N3CCc4c([nH]c5ccc(Cl)cc45)C3)sc2c1 [4ai, 2-(6-Chloro-1,3,4,9-tetrahydro-2H-pyrido[3,4-b]indol-2-yl)-N-methyl-4-(trifluoromethyl)-1,3-benzothiazol-6-amine]	good RMA activities	–
1-((6-chloro-2-(6-chlorobenzo[d]thiazol-2-yl)-2,3,4,9-tetrahydro-1H-pyrido[3,4-b]indol-4-yl)methyl)guanidine hydrochloride [12g]	–	MIC (MRSA-252): 2 µg/mL; MIC (E.faecium 28977): 2 µg/mL; MIC (MSSA): 0.5 µg/mL; MIC (B.subtilis NR-607): 2 µg/mL; GI50 (HeLa cells; 24 h): 14.1 µg/mL; MIC (MRSA ATCC BAA-44 [1]): 2 µg/mL; MIC (E.faecium HM-460): 4 µg/mL
Clc1ccc2[nH]c3c(c2c1)CCN(c1nc2ccc(Br)cc2s1)C3 [4p, 2-(6-Bromo-1,3-benzothiazol-2-yl)-6-chloro-2,3,4,9-tetrahydro-1H-pyrido[3,4-b]indole]	retained the RMA activity	–
CCn1c2c(c3cc(Cl)ccc31)CCN(c1nc3ccc(Cl)cc3s1)C2 [4o, 6-Chloro-2-(6-chloro-1,3-benzothiazol-2-yl)-9-ethyl-2,3,4,9-tetrahydro-1H-pyrido[3,4-b]indole]	abolished	–
Clc1cc(Cl)c2nc(N3CCc4c([nH]c5ccc(Cl)cc45)C3)sc2c1 [4x, 6-Chloro-2-(4,6-dichloro-1,3-benzothiazol-2-yl)-2,3,4,9-tetrahydro-1H-pyrido[3,4-b]indole]	–	antibacterial activity, MIC (in words) (MRSA ATCC BAA-44 [1]): excellent MICs
